Measured values reported in publication PMC9043999 (Cell Reports Medicine, 2022).

Legend:
[1] = test system: GLP-1R; conditions: target β cells; cited from earlier work
[2] = test system: human islets; assay: RPPA phosphoproteins with Ingenuity Pathway Analysis; assay type: cell-based; conditions: for annotations predicting pathway activation (Z score > 2) / pathways predicting inhibition (Z score < −2): 10^−8 M, 5 min, N = 3 male donors; for most represented biological function: 5 min stimulation (Fig S5)
Outline: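 Islets came from three male human donors and were cultured overnight at 37°C in phenol-red-free RPMI (11 mM glucose, 10% charcoal-stripped FBS). They were treated with test compounds at 10−8 M for 5 min, 30 min or 18 h, against untreated islets. Lysates were twofold serially diluted (5 dilutions), arrayed on slides and probed with 485 antibodies using tyramide amplification and DAB detection. Pathway changes were analysed with IPA Downstream Effects Analysis.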

[3] = test system: MLD-STZ-induced diabetes in male C57BL6 mice; assay: MLD-STZ-induced diabetes, wild-type mice; assay type: in vivo, mouse
[4] = test system: human islets; assay: RPPA protein expression with gene ontology enrichment; assay type: cell-based; conditions: for GO pathways with downregulated proteins / GO pathways with upregulated proteins: adjusted p value < 0.01
Outline: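 Islets from 3 male human donors, cultured overnight at 37°C in phenol-red-free RPMI (11 mM glucose, 10% charcoal-stripped FBS). […] Lysates serially diluted twofold (5 dilutions), arrayed on nitrocellulose, probed with 485 antibodies via tyramide amplification and DAB; expression normalized.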

[5] = test system: insulin-deficient diabetes induced by a single high dose of streptozotocin in male and female mice; conditions: single high dose of STZ; cited from earlier work
[6] = test system: ERE-GFP MIN6 cells; assay: ERE-GFP reporter activation, flow cytometry; assay type: cell-based, mouse
Outline: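 MIN6 cells were stably transduced with a lentiviral 4×ERE-driven GFP reporter and selected with puromycin (2 μg/mL). They were kept in phenol-free DMEM with 10% charcoal-stripped FBS for 7 days before and during assays. Test compounds were given overnight at 10−8 M, or in time courses at 10 nM (1 min) or 100 nM (1, 15, 60, 120 min). Percent GFP-positive cells were scored by flow cytometry, gated on vehicle-treated cells.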

For glucagon-like peptide-1 [GLP-1], the “clathrin-mediated endocytosis of GLP-1R” value [1] is listed as “promotes ligand-activated, clathrin-mediated endocytosis of GLP-1R”, the “annotations predicting pathway activation (Z score > 2)” value [2] is listed as “related to cell viability and survival” and the “pathways predicting inhibition (Z score < −2)” value [2] is listed as “related to cell death, apoptosis, or necrosis”. For the same molecule, the “most represented biological function” value [2] was “Cell Death & Survival”, the “antidiabetic efficacy at dose ten times lower” value ([3]; mice, dose ten times lower (12 μg/kg)) was “not efficient in mice” and the “GO pathways with downregulated proteins” value ([4]; 18 h) was “downregulated multiple proteins enriched in pathways involved in apoptosis, cytokine and oxidative stress-related inflammation, protein phosphorylation, Akt/PI3-kinase, and cell cycle”. The “GO pathways with upregulated proteins” value ([4]; 18 h) was “upregulated few proteins enriched in pathways involved in response to cytokines and glycolysis”.
In the case of `C[C@]12CC[C@@H]3c4ccc(O)cc4CC[C@H]3[C@@H]1CC[C@@H]2O` [E2, 17β-Estradiol], the “prevention of insulin-deficient diabetes” value [5] is given as “prevents insulin-deficient diabetes”, the “level of phosphoproteins and related total proteins” value ([2]; 5 and 30 min, vs GLP-1 or GLP1-E2) is given as “heightened level of phosphoproteins and related total proteins at 5 and 30 min” and the “annotations predicting pathway activation (Z score > 2)” value [2] is given as “related to cell viability and survival”. For the same molecule, the “pathways predicting inhibition (Z score < −2)” value [2] was “related to cell death, apoptosis, or necrosis”, the “most represented biological function” value [2] was “Cell Death & Survival” and the level of phosphoproteins ([2]; 18 h, vs GLP-1 or GLP1-E2) was “decreased in phosphoproteins at 18 h”. For the same molecule, the “increase in percentage of ERE-activated MIN6 cells” value ([6]; 24 h exposure (text; overnight in legend), 10^−8 M (Fig 2D, 2E)) was 4.7 fold, the “ERE activation with ER antagonist fulvestrant” value ([6]; E2 after pretreatment with fulvestrant) was “reversed by pretreatment with the ER antagonist fulvestrant” and the “increase in percentage of ERE-activated MIN6 cells” value ([6]; E2 alone 1 min, 10 nM (Fig 2F, 2G)) was 6.1 fold. The “time to reach the nucleus and activate EREs” value ([6]; MIN6 cells) was ≤ 1 min, the “index of β cell function (insulin/glucose)” value ([3]; male C57BL6 mice, 120 μg/kg/day, day 13, vs other treatments) was “maintenance of the index of β cell function” and the hyperglycemia ([3]; male C57BL6 mice, 120 μg/kg/day, vs other treatments, n = 10) was “decrease in hyperglycemia”. The protein expression ([4]; 5 and 30 min) was “heightened protein expression at 5 and 30 min”, the “GO pathways with downregulated proteins” value ([4]; 18 h) was “downregulated multiple proteins enriched in pathways involved in apoptosis and inflammation, protein phosphorylation, transcription, and Akt/PI3-kinase” and the “GO pathways with upregulated proteins” value ([4]; 18 h) was “upregulated few proteins enriched in pathways involved in proliferation and response to estrogen”. The protein expression ([4]; 18 h, compared to GLP-1- and GLP1-E2-treated islets) was “decreased protein expression level at 18 h”.
